18 molecules from PubChem BioAssay AID588321 (Southern Research Specialized Biocontainment Screening …, 2011) can be followed below.

Experiment [1] has as its system E. coli UTI89 K1F phage lysis inhibition, OD600. Kind of experiment: inhibition of K1F phage lysis of E. coli UTI89, confirmation, capsule biogenesis inhibitor project, set 5 (AID 588321). In a few lines: (§1)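 Test system: Uropathogenic E. coli UTI89 (K1 capsule) and kpsM mutant cultures; reagent: K1F phage infection; times: 1.25 h pre-incubation, 3 h after phage, 37 °C; signal: absorbance at 600 nm (OD600); read-out basis: lysis from OD600 3 h after phage; benchmarks: kpsM mutant resisting phage lysis; repeats: quadruplicate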

Test in experiment [2]: as above
The following applies: E. coli UTI89 K1F phage lysis inhibition, OD600; for CC50: measured here: cytotoxicity; for inhibition of phage lysis: at 100 µM (top of the series). The method, boiled down:
as §1

Active and inactive are the calls of the source.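 How the source made its calls: active means phage lysis blocked by at least 50% at any tested concentration; inactive means the rest.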 Bounds are passed on as bounds.

As a reminder, the IC50 is the concentration at which inhibition is half-maximal. What is called CC50 is the concentration that lowers cell viability or growth by half. Low readings indicate greater toxicity to the cells, high ones lower toxicity to the cells.

Consider `O=C(Nc1cc(-c2ccccc2)sc1C(=O)O)c1cccc(Cl)c1`, for which the IC50 in experiment [1] is 83.5 µM. In addition, the CC50 in experiment [2] was determined as 52.6 µM.

In the case of `O=C(O)c1sc(-c2ccccc2)cc1NC(=O)C1CCCC1`, the inhibition of phage lysis in experiment [2] is 15.2% (inactive).

As for `O=C(Nc1cc(-c2ccccc2)sc1C(=O)O)c1ccc(Cl)s1`, in experiment [2], the inhibition of phage lysis was 10.1% (inactive) and the CC50 turned out to be 71.5 µM.

Take `O=C(Nc1ccncc1)c1ccc2ncsc2c1`: the IC50 in experiment [1] is 1.03 µM.

Consider `COC(=O)c1sc(-c2ccccc2)cc1NC(=O)c1c(F)cccc1F`, for which, in experiment [2], the inhibition of phage lysis was 29.8% (inactive) and the CC50 stood at 10.4 µM.

Take `O=C(Nc1cc(-c2ccccc2)sc1C(=O)O)c1cc2ccccc2o1`: the inhibition of phage lysis in experiment [2] was 10.4% (inactive).

Regarding `CCOc1ccc(-c2cc(NC(=O)c3cccc(Cl)c3)c(C(=O)O)s2)cc1`, the IC50 in experiment [1] was 45.6 µM. In experiment [2], this molecule yielded a CC50 of 83.9 µM.

As to `O=C(Nc1cc(-c2ccccc2)sc1C(=O)O)c1ccc(Br)o1`, in experiment [1], the IC50 is 58.4 µM. In experiment [2], the CC50 turned out to be 104 µM.

Consider `Cc1onc(-c2ccccc2)c1C(=O)Nc1cc(-c2ccccc2)sc1C(=O)O`, for which, in experiment [2], the inhibition of phage lysis was 3.71% (inactive) and the CC50 amounted to 52.6 µM.

Turning to `Cc1ccc(C(=O)Nc2cc(-c3ccccc3)sc2C(=O)O)s1`, the CC50 in experiment [2] amounted to 63.6 µM.

Regarding `O=C(Nc1cc(-c2ccccc2)sc1C(=O)O)c1cccs1`, the IC50 in experiment [1] was 82.7 µM. The same molecule showed a CC50 in experiment [2] of 89.3 µM.

As to `Cc1c(C(=O)Nc2cc(-c3ccccc3)sc2C(=O)O)oc2ccccc12`, in experiment [2], the inhibition of phage lysis is 5.2% (inactive) and the CC50 was determined as 48.7 µM.

`O=C(Nc1cc(-c2ccccc2)sc1C(=O)O)c1cccc(F)c1`: in experiment [2], the inhibition of phage lysis is 18.7% (inactive) and the CC50 came out at 76.9 µM.

For the molecule `O=C(O)c1sc(-c2ccccc2)cc1NC(=O)C1CCCCC1`, the inhibition of phage lysis in experiment [2] was 16.1% (inactive).

For `CCOc1ccc(-c2cc(NC(=O)c3c(F)cccc3F)c(C(=O)OC)s2)cc1`, in experiment [2], the inhibition of phage lysis was 14.9% (inactive) and the CC50 was more than 300 µM.

Regarding `O=C(Nc1cc(-c2ccccc2)sc1C(=O)O)c1ccc2c(c1)OCCO2`, the IC50 in experiment [1] is 42.7 µM. In experiment [2], this molecule showed a CC50 of 82.1 µM.

As for `O=C(Nc1cc(-c2ccccc2)sc1C(=O)O)c1cc(Cl)c2c(c1)OCCO2`, in experiment [2], the inhibition of phage lysis was 6% (inactive).

Consider `CCOc1ccc(-c2cc(NC(=O)c3ccc(OC)c(OC)c3)c(C(=O)O)s2)cc1`, for which, in experiment [1], the IC50 was 56 µM. The molecule further showed a CC50 in experiment [2] of 82.8 µM.
